The target in data set [1] is T1, Muscarinic acetylcholine receptor M1 (Rattus norvegicus, UniProt P08482).
T1 sequence (P08482 whole entry): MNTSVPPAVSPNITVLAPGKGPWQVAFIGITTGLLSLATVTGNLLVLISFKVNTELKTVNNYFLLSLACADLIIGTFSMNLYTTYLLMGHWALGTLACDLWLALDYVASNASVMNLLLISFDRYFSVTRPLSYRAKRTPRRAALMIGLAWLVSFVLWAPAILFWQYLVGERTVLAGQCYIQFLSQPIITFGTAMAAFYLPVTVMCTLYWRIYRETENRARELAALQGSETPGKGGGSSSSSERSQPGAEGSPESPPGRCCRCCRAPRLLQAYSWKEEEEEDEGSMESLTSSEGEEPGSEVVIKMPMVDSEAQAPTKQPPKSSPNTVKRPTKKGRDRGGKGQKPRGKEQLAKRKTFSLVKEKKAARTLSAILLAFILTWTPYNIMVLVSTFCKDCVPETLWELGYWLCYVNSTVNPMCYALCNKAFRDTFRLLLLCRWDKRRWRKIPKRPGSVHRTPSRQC
Briefly: Displacement of [3H]QNB from muscarinic M1 receptor in Wistar rat brain cortex membrane after 2 hrs by liquid scintillation counting. It is filed as cell membranes. A general note: Displacement assays read how much labelled ligand stays bound in the presence of the test substance.

For data set [2], the system named is Rattus norvegicus. As to the kind of experiment: Effect on scopolamine-induced memory loss and learning impairment in Wistar rat assessed as transfer latency at 0.1 mg/kg, ip after 30 mins by elevated plus maze test. The data set is classed as functional. Further details: unit not given beside the values. The conditions noted are these: route intraperitoneal. The method in brief: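 Male Wistar rats on an elevated plus maze. Scopolamine 0.4 mg/kg ip; test compound 0.1 mg/kg ip given together with scopolamine 30 min before exploration; controls received distilled water. On day 1 each rat explored the maze for 90 s. Transfer latency was measured on day 1 (TL1, learning) and on day 2 in the same animals (TL2, memory), and the average was reported.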

Data set [3] has as its system Rattus norvegicus. As to the kind of experiment: Antiamnesic activity against scopolamine-induced memory loss in Wistar rat assessed as time taken to reach shock free zone at 0.1 mg/kg, ip measured for 15 mins by passive avoidance step-down task test. It is filed as functional. The conditions noted are these: route intraperitoneal. On the set-up: unit not given beside the values. The method in brief:
(§1)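 Male Wistar rats (200-250 g), scopolamine 0.4 mg/kg ip to induce memory loss; test compound 0.1 mg/kg ip given together with scopolamine. Passive avoidance step-down task run in a rodent memory evaluator. Read-outs: basal latency (s) to reach the shock-free zone over trials I-III, memory latency (s) and number of mistakes, given as mean ± S.E.M.; p < 0.005 taken as significant.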

The test system of data set [4] is Rattus norvegicus. Briefly: Antiamnesic activity against scopolamine-induced memory loss in Wistar rat assessed as latency time at 0.1 mg/kg, ip measured for 15 mins by passive avoidance step-down task test. The note with it: route intraperitoneal. Further details: unit not given beside the values. The data set is classed as functional. The gist of the method:
as §1

Data set [5] deals with Rattus norvegicus. Briefly: Antiamnesic activity against scopolamine-induced memory loss in Wistar rat assessed as number of mistake done at 0.1 mg/kg, ip measured for 15 mins by passive avoidance step-down task test. The conditions noted are these: route intraperitoneal. The data set is classed as functional. The gist of the method: as §1
Data set [6] relates to Rattus norvegicus. Briefly: Acute toxicity in po dosed rat assessed as death after 1 week. It is filed as organism-based. The note with it: in vivo, 168 h. The gist of the method:
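Rats fasted 16 h, six per group, given various oral doses; deaths recorded daily over 1 week of observation after treatment.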

Consider 13 compounds from ChEMBL document CHEMBL1155208 (Eur J Med Chem, 2009).

What is called IC50 is the concentration needed to halve the response being measured. One may read the Ki as the dissociation constant of the complex between target and ligand, obtained from inhibition or displacement.

`CN1CCC=C(C2SCC(=O)N2c2ccc(Nc3ccccc3)cc2)C1` (stereo unspecified) registered an IC50 in data set [1] of 48 µM. This compound registered a Ki in data set [1] of 19 µM. The Activity was 14 in the data set with Rattus norvegicus [2]; 5 in the data set with Rattus norvegicus [3]; 3 in the data set on Rattus norvegicus [4]; 16 in the data set with Rattus norvegicus [5]; “Non-toxic” in the data set on Rattus norvegicus [6].

`CCCCCCN1C(=O)CSC1C1=CCCN(C)C1` (stereo unspecified) came in with an IC50 in data set [1] of 632 µM. Also, the Ki in data set [1] was 110 µM. The Activity is given as 30 in the data set on Rattus norvegicus [2]; 7 in the data set on Rattus norvegicus [3]; 4 in the data set on Rattus norvegicus [4]; 21 with Rattus norvegicus [5]; “Non-toxic” in the data set with Rattus norvegicus [6].

As to `Cc1ccc(N2C(=O)CSC2C2=CCCN(C)C2)c([N+](=O)[O-])c1` (stereo unspecified), in data set [1], the IC50 stood at 626 µM. Further, in data set [1], the Ki came out at 125 µM. Moreover, the Activity in the data set with Rattus norvegicus [2] was 40; with Rattus norvegicus [3] it was 5; with Rattus norvegicus [4], 3; with Rattus norvegicus [5] it was 25; with Rattus norvegicus [6] it was “Non-toxic”.

In data set [1], `CCN1C(=O)CSC1C1=CCCN(C)C1` (stereo unspecified) returned an IC50 of 670 µM. The Ki in data set [1] turned out to be 230 µM. The Activity with Rattus norvegicus [2] was 45; in the data set with Rattus norvegicus [3] it was 4; with Rattus norvegicus [4] it was 2; in the data set on Rattus norvegicus [5], 21; with Rattus norvegicus [6], “Non-toxic”.

Compound `CN1CCC=C(C2SCC(=O)N2c2ccc(Br)cc2)C1` (stereo unspecified) registered an IC50 in data set [1] of 536 µM. In data set [1], this compound gave an inhibitory constant (Ki) of 122 µM. Further, the Activity with Rattus norvegicus [2] is reported as 38; in the data set with Rattus norvegicus [3], 7; with Rattus norvegicus [4], 3; in the data set with Rattus norvegicus [5] it was 29; with Rattus norvegicus [6], “Non-toxic”.

`CCCCN1C(=O)CSC1C1=CCCN(C)C1` (stereo unspecified) came in with an IC50 in data set [1] of 68 µM. In data set [1], this compound had a Ki of 32 µM. The Activity in the data set with Rattus norvegicus [2] is recorded as 17; in the data set with Rattus norvegicus [3] it was 5; with Rattus norvegicus [4], 4; in the data set on Rattus norvegicus [5], 12; with Rattus norvegicus [6], “Non-toxic”.

On to `CN1CCC=C(C2SCC(=O)N2c2cccc(O)c2)C1` (stereo unspecified), for which the concentration for half-maximal inhibition (IC50) in data set [1] came out at 563 µM. Besides, the Ki in data set [1] was 102 µM. Further, the Activity is 22 in the data set with Rattus norvegicus [2]; 6 in the data set on Rattus norvegicus [3]; 3 with Rattus norvegicus [4]; 23 in the data set on Rattus norvegicus [5]; “Non-toxic” in the data set on Rattus norvegicus [6].

In turn, `CN1CCC=C(C2SCC(=O)N2c2ccc(C(=O)O)cc2)C1` (stereo unspecified) came in with an IC50 in data set [1] of 74 µM. In data set [1], this compound gave a Ki of 37 µM. Also, the Activity in the data set on Rattus norvegicus [2] is listed as 18; in the data set on Rattus norvegicus [3] it was 6; in the data set with Rattus norvegicus [4] it was 4; with Rattus norvegicus [5], 14; in the data set with Rattus norvegicus [6] it was “Non-toxic”.

`CN1CCC=C(C2SCC(=O)N2c2ccc(Cl)cc2)C1` (stereo unspecified): the IC50 in data set [1] turned out to be 653 µM. For the same compound, in data set [1], the Ki was 200 µM. For the same compound, the Activity with Rattus norvegicus [2] is 42; with Rattus norvegicus [3] it was 3; in the data set with Rattus norvegicus [4], 3; with Rattus norvegicus [5] it was 28; in the data set on Rattus norvegicus [6], “Non-toxic”.

As for `CN1CCC=C(C2SCC(=O)N2Cc2ccccc2)C1` (stereo unspecified), in data set [1], the IC50 was 789 µM. The compound further showed an inhibitory constant (Ki) in data set [1] of 149 µM. The Activity with Rattus norvegicus [2] was 19; in the data set with Rattus norvegicus [3], 7; in the data set on Rattus norvegicus [4] it was 4; in the data set with Rattus norvegicus [5], 30; in the data set on Rattus norvegicus [6], “Non-toxic”.

In turn, `CC(C)N1C(=O)CSC1C1=CCCN(C)C1` (stereo unspecified) yielded a 50% inhibitory concentration (IC50) in data set [1] of 579 µM. In data set [1], this compound registered a Ki of 97 µM. The Activity in the data set with Rattus norvegicus [2] was 35; in the data set on Rattus norvegicus [3], 8; in the data set with Rattus norvegicus [4], 3; in the data set on Rattus norvegicus [5], 30; in the data set on Rattus norvegicus [6], “Non-toxic”.

Turning to `CN1CCC=C(C2SCC(=O)N2c2ccc([N+](=O)[O-])cc2)C1` (stereo unspecified), the IC50 in data set [1] came to 158 µM. The compound also registered a Ki in data set [1] of 43 µM. Also, the Activity was 21 with Rattus norvegicus [2]; 7 in the data set with Rattus norvegicus [3]; 4 with Rattus norvegicus [4]; 25 in the data set with Rattus norvegicus [5]; “Non-toxic” with Rattus norvegicus [6].

`CN1CCC=C(C2SCC(=O)N2c2ccccc2)C1` (stereo unspecified) registered an IC50 in data set [1] of 886 µM. This compound registered a Ki in data set [1] of 105 µM. For the same compound, the Activity is given as 44 in the data set on Rattus norvegicus [2]; 8 with Rattus norvegicus [3]; 4 with Rattus norvegicus [4]; 32 with Rattus norvegicus [5]; “Non-toxic” in the data set with Rattus norvegicus [6].
